Results published in ChEMBL document CHEMBL3244161, “Azabicycloalkanes as analgetics. 3. Structure-activity relationships of 1-phenyl-6-azabicyclo[3.2.1]octanes and absolute stereochemistry of (+)-1-(3-hydroxyphenyl)-6-methyl-6-azabicyclo[3.2.1]octane and its 7-endo-methyl derivative” (J Med Chem, 1977).
Calls of active or inactive are those of the source. No cut-off for these calls is given here.

Legend:
Mus musculus [1] = assay: Analgesic activity in mouse assessed as inhibition of AcOH-induced writhing up to 22.5 mg/kg, sc; assay type: functional, organism-based; parameters: dose 22.5 mg/kg
[2] = (§1) Acute toxicity in sc dosed mouse; assay type: organism-based; conditions: in vivo
Mus musculus [3] = assay: Analgesic activity in sc dosed mouse assessed as inhibition of AcOH-induced writhing; assay type: functional
Oryctolagus cuniculus [4] = assay: Narcotic antagonist activity in rabbit assessed as inhibition of morphine-induced respiratory depression up to 1 mg/kg, iv; assay type: functional, organism-based; parameters: dose 1 mg/kg
Method in brief: (§2)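 Rabbits given test compound iv; read-out is antagonism of morphine-induced respiratory depression; expressed as AD50 in mg/kg or as % antagonism at a fixed dose.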

Mus musculus [5] = assay: Analgesic activity in mouse assessed as inhibition of AcOH-induced writhing up to 10 mg/kg, sc; assay type: functional, organism-based; parameters: dose 10 mg/kg
Oryctolagus cuniculus [6] = assay: Narcotic antagonist activity in iv dosed rabbit assessed as inhibition of morphine-induced respiratory depression; assay type: functional; method in brief: as §2
Mus musculus [7] = assay: Analgesic activity in sc dosed mouse by hot-plate method; assay type: functional
Rhesus monkey [8] = assay: Suppression of abstinence syndrome in morphine-dependent rhesus monkey at 10 mg/kg; assay type: functional, organism-based; parameters: dose 10 mg/kg; conditions: Macaca mulatta
Mus musculus [9] = assay: as §1; assay type: organism-based; conditions: in vivo
Rhesus monkey [10] = assay: Suppression of abstinence syndrome in morphine-dependent rhesus monkey at 8 mg/kg; assay type: functional, organism-based; parameters: dose 8 mg/kg; conditions: Macaca mulatta
Oryctolagus cuniculus [11] = assay: Narcotic antagonist activity in rabbit assessed as inhibition of morphine-induced respiratory depression at 5 mg/kg, iv; assay type: functional; method in brief: as §2
Rhesus monkey [12] = assay: Narcotic antagonist activity in morphine-dependent rhesus monkey assessed as mild to moderate abstinence at 5 to 20 mg/kg; assay type: functional, organism-based; conditions: Macaca mulatta
Method in brief: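 Compound given to nonwithdrawn morphine-dependent monkeys; scored as precipitation of abstinence syndrome, with severity graded from mild to severe over the stated dose range.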

Mus musculus [13] = assay: Analgesic activity in sc dosed mouse assessed as time duration of activity by hot-plate method; assay type: functional
Mus musculus [14] = assay: Analgesic activity in mouse by hot-plate method up to 100 mg/kg, sc; assay type: functional, organism-based; parameters: dose 100 mg/kg
Rhesus monkey [15] = assay: Suppression of abstinence syndrome in morphine-dependent rhesus monkey at 5 mg/kg; assay type: functional, organism-based; parameters: dose 5 mg/kg; conditions: Macaca mulatta
[16] = Mus musculus, sc, read-out: ED50

SMILES	Activity (Mus musculus [1])	LD50 [2] [mg/kg]	ED50 (Mus musculus [3]; [16]) [mg/kg]	further results
Br.CC1NC2CCCC1(c1cccc(O)c1)C2 (racemic)	inactive	> 100	–	–
CCCCCCN1C2CCCC(c3cccc(O)c3)(C2)C1C.Cl (racemic)	–	25.4	0.27	inhibition (Oryctolagus cuniculus [4]): inactive
CC1C2CCCC1(c1cccc(O)c1)C(C)N2C (racemic; 16)	–	–	–	Activity (Mus musculus [5]): inactive
O=C(O)C(=O)O.Oc1cccc(C23CCCC(C2)N(CCc2ccccc2)C3)c1 (racemic)	inactive	> 100	–	–
C=CCN1C2CCCC(c3cccc(O)c3)(C2)C1C.Cl (racemic)	–	> 30	22.5	AD50 (Oryctolagus cuniculus [6]): 0.17 mg/kg
C=CCN1CC[C@]23c4c5ccc(O)c4O[C@H]2C(=O)CC[C@@]3(O)[C@H]1C5.Cl [NALOXONE HYDROCHLORIDE]	–	–	–	AD50 (Oryctolagus cuniculus [6]): 0.0044 mg/kg
Br.CC1N(C)C2CCCC1(c1cccc(OC(=O)c3cccnc3)c1)C2 (racemic)	–	184	5.5	–
COc1cccc(C23CCCC(C2)NC3)c1.O=C(O)C(=O)O (racemic)	inactive	> 100	–	–
Br.Oc1cccc(C23CCCC(C2)NC3)c1 (racemic)	inactive	> 100	–	–
C=CCN1CC2(c3ccccc3)CCCC1C2.O=C(O)C(=O)O (racemic)	inactive	> 100	–	AD50 (Oryctolagus cuniculus [6]): 2.2 mg/kg
CN1CC2(c3ccccc3)CCCC1C2.Cl (racemic)	–	> 30	22.8	–
Br.CC1C2CCCC1(c1cccc(O)c1)C(C)N2C (racemic; 14)	–	> 30	–	–
Br.CC1N(C)C2CCCC1(c1cccc(OC(=O)c3ccccc3)c1)C2 (racemic)	–	156	5.7	–
Br.CC1N(C)C2CCCC1(c1ccc(O)c(O)c1)C2 (racemic)	–	> 10	–	Activity (Mus musculus [5]): inactive
C=CCN1CC[C@]23c4c5ccc(O)c4O[C@H]2[C@@H](O)C=C[C@H]3[C@H]1C5.Cl [NALORPHINE HYDROCHLORIDE]	–	–	–	AD50 (Oryctolagus cuniculus [6]): 0.16 mg/kg
CN1CC[C@]23c4c5ccc(O)c4O[C@H]2[C@@H](O)C=C[C@H]3[C@H]1C5.Cl [MORPHINE HYDROCHLORIDE]	–	–	0.8	ED50 (Mus musculus [7]; [16]): 1.2 mg/kg
CCOC(=O)C1(c2ccccc2)CCN(C)CC1.Cl [MEPERIDINE HYDROCHLORIDE]	–	273	4.5	ED50 (Mus musculus [7]; [16]): 4.7 mg/kg
Cl.O=C(CCCN1CC2(c3ccccc3)CCCC1C2)c1ccc(F)cc1 (racemic)	–	> 200	4.1	–
Cl.Oc1cccc(C23CCCC(C2)N(CC2CC2)C3)c1 (racemic)	–	> 100	30	AD50 (Oryctolagus cuniculus [6]): 1.8 mg/kg
CC1N(C)C2CCCC1(c1ccccc1)C2.Cl (racemic)	–	> 30	20	ED50 (Mus musculus [7]; [16]): 20 mg/kg; Activity (Rhesus monkey [8]): inactive
CC(=O)Oc1cccc(C23CCCC(C2)N(C)C3C)c1.Cl (single isomer, unassigned; (+))	–	–	2.4	ED50 (Mus musculus [7]): 3.6 mg/kg; LD50 (Mus musculus [9]): 129.5 mg/kg
Br.CC1N(C)C2CCCC1(c1cccc(O)c1)C2 (racemic; 9)	–	–	4.9	LD50 (Mus musculus [9]): 113.5 mg/kg

SMILES	Activity (Mus musculus [1])	LD50 [2] [mg/kg]	ED50 (Mus musculus [3]; [16]) [mg/kg]	further results
CCCCN1C2CCCC(c3cccc(O)c3)(C2)C1C.Cl (racemic)	–	> 30	–	Activity (Mus musculus [5]): inactive
CC(=O)Oc1cccc(C23CCCC(C2)N(C)C3C)c1.Cl (single isomer, unassigned; (-))	–	–	–	LD50 (Mus musculus [9]): 113.5 mg/kg
CC(=O)Oc1cccc(C23CCCC(C2)N(C)C3C)c1 (racemic)	–	–	–	Activity (Rhesus monkey [10]): inactive
Br.COc1cccc(C23CCCC(C2)NC3C)c1 (racemic)	inactive	> 100	–	–
CCCCCCN1CC2(c3cccc(O)c3)CCCC1C2.Cl (racemic)	–	> 100	17.5	–
Br.CC1N(C)C2CCCC1(c1cc(O)cc(O)c1)C2 (racemic)	inactive	> 100	–	–
COc1ccc2c3c1O[C@H]1[C@@H](O)C=C[C@H]4[C@@H](C2)N(C)CC[C@@]341.COc1ccc2c3c1O[C@H]1[C@@H](O)C=C[C@H]4[C@@H](C2)N(C)CC[C@@]341.O.O=P(O)(O)O.O=P(O)(O)O [CODEINE PHOSPHATE]	–	231	9.5	ED50 (Mus musculus [7]; [16]): 7.5 mg/kg
CCCCCN1C2CCCC(c3cccc(O)c3)(C2)C1C.Cl (racemic)	–	36.7	1.5	inhibition (Oryctolagus cuniculus [11]): inactive
Cl.O=C(CCN1CC2(c3ccccc3)CCCC1C2)c1ccccc1 (racemic)	inactive	> 100	–	–
Br.CC(C)=CCN1C2CCCC(c3cccc(O)c3)(C2)C1C (racemic)	–	> 30	15	AD50 (Oryctolagus cuniculus [6]): 0.086 mg/kg
Cl.O=C(CCCN1CC2(c3cccc(O)c3)CCCC1C2)c1ccccc1 (racemic)	–	> 100	5.2	–
Cl.Oc1cccc(C23CCCC(C2)N(C/C=C/c2ccccc2)C3)c1 (racemic)	inactive	> 100	–	AD50 (Oryctolagus cuniculus [6]): 0.96 mg/kg
CN1C[C@@]2(c3cccc(O)c3)CCC[C@@H]1C2	inactive	156	–	ED50 (Mus musculus [7]; [16]): 20 mg/kg; inhibition in vivo at 5 mg/kg (Oryctolagus cuniculus [11]): 41%; Activity (Rhesus monkey [12]): Active; Activity (Rhesus monkey [8]): inactive
Br.COc1cccc(C23CCCC(C2)N(C)C3C)c1 (racemic)	–	25.9	6.1	–
Br.CCC1N(C)C2CCCC1(c1cccc(OC(C)=O)c1)C2 (racemic)	–	55.1	10.1	ED50 (Mus musculus [7]; [16]): 9.9 mg/kg
Br.CC1N(C)C2CCCC1(c1cccc(O)c1)C2 (racemic; 8)	–	113	–	ED50 (Mus musculus [3]): 4.5 mg/kg; ED50 (Mus musculus [7]; [16]): 8 mg/kg; Time (Mus musculus [13]): 127 min; AD50 (Oryctolagus cuniculus [6]): 2.6 mg/kg
Br.CC1N(C)C2CCCC1(c1ccc(O)cc1)C2 (racemic)	inactive	> 100	–	–
CC1C2CCCC1(c1cccc(O)c1)CN2C (racemic; 15) [listing 1 of 2 here]	–	–	–	AD50 (Oryctolagus cuniculus [6]): 0.18 mg/kg
CN1CC2(c3cc(O)cc(O)c3)CCCC1C2 (racemic)	inactive	> 225	–	–
Br.CCC1N(C)C2CCCC1(c1cccc(O)c1)C2 (racemic)	–	59.8	8.8	–
C#CCN1CC2(c3cccc(O)c3)CCCC1C2.O=C(O)C(=O)O (racemic)	inactive	> 100	–	AD50 (Oryctolagus cuniculus [6]): 1.6 mg/kg
CC(=O)Oc1cccc(C23CCCC(C2)N(C)C3C)c1 (single isomer, unassigned; (-))	inactive	–	–	Activity (Mus musculus [14]): inactive; Activity (Rhesus monkey [12]): Active; Activity (Rhesus monkey [15]): inactive

SMILES	Activity (Mus musculus [1])	LD50 [2] [mg/kg]	ED50 (Mus musculus [3]; [16]) [mg/kg]	further results
C#CCN1C2CCCC(c3cccc(O)c3)(C2)C1C.Cl (racemic)	–	> 100	22.5	AD50 (Oryctolagus cuniculus [6]): 0.19 mg/kg
C/C=C\N1CC[C@]23CCCC[C@H]2[C@H]1Cc1ccc(O)cc13.Cl	–	–	–	AD50 (Oryctolagus cuniculus [6]): 0.014 mg/kg
CC(C)=CCN1CCC2(C)c3cc(O)ccc3CC1C2C.Cl (centres undefined) [PENTAZOCINE HYDROCHLORIDE]	–	190	4.5	ED50 (Mus musculus [7]; [16]): 12.3 mg/kg; AD50 (Oryctolagus cuniculus [6]): 1.5 mg/kg
Br.CCC(=O)Oc1cccc(C23CCCC(C2)N(C)C3C)c1 (racemic)	–	114	2.3	ED50 (Mus musculus [7]; [16]): 9.9 mg/kg
Br.CCCCCC(=O)Oc1cccc(C23CCCC(C2)N(C)C3C)c1 (racemic)	–	156	12.3	–
C=CCN1CC2(c3cccc(O)c3)CCCC1C2.Cl (racemic)	inactive	> 100	–	AD50 (Oryctolagus cuniculus [6]): 1.7 mg/kg
CCCN1C2CCCC(c3cccc(O)c3)(C2)C1C.Cl (racemic)	inactive	> 30	–	AD50 (Oryctolagus cuniculus [6]): 0.03 mg/kg
CC1C2CCCC1(c1cccc(O)c1)C(C)N2C (racemic; 14)	–	–	–	Activity (Mus musculus [5]): inactive
Cl.Oc1cccc(C23CCCC(C2)N(CC2CCC2)C3)c1 (racemic)	–	> 30	–	Activity (Mus musculus [5]): inactive; AD50 (Oryctolagus cuniculus [6]): 3.5 mg/kg
O=C(O)C(=O)O.c1ccc(CCN2CC3(c4ccccc4)CCCC2C3)cc1 (racemic)	inactive	> 100	–	–
Cl.O=C(CCN1CC2(c3cccc(O)c3)CCCC1C2)c1ccccc1 (racemic)	–	184	10.1	–
CCN1C2CCCC(c3cccc(O)c3)(C2)C1C.Cl (racemic)	inactive	> 30	–	–
Cl.O=C(CCCN1CC2(c3cccc(O)c3)CCCC1C2)c1ccc(F)cc1 (racemic)	–	> 100	2	–
CC1C2CCCC1(c1cccc(O)c1)CN2C (racemic; 15) [listing 2 of 2 here]	–	–	–	Activity (Mus musculus [5]): inactive
O=C(O)C(=O)O.c1ccc(C23CCCC(C2)N(CC2CC2)C3)cc1 (racemic)	inactive	> 30	–	inhibition in vivo at 5 mg/kg (Oryctolagus cuniculus [11]): 41%
Br.CC1N(C)C2CCCC1(c1ccccc1O)C2 (racemic)	inactive	> 100	–	–
CC1C2CCCC1(c1cccc(O)c1)CN2C (racemic; 13) [listing 1 of 2 here]	–	> 30	–	AD50 (Oryctolagus cuniculus [6]): 1.1 mg/kg
CC(=O)Oc1cccc(C23CCCC(C2)N(C)C3C)c1.Cl (racemic)	–	123	–	ED50 (Mus musculus [3]): 2.9 mg/kg; ED50 (Mus musculus [7]; [16]): 3.5 mg/kg
CC1C2CCCC1(c1cccc(O)c1)CN2C (racemic; 13) [listing 2 of 2 here]	–	–	–	Activity (Mus musculus [5]): inactive
Br.COc1cccc(C23CCCC(C2)N(C)C3)c1 (racemic)	–	31.2	8.6	–
